In ChEMBL document CHEMBL4118265, “A cascade synthesis, in vitro cholinesterases inhibitory activity and docking studies of novel Tacrine-pyranopyrazole derivatives” (Bioorg Med Chem Lett, 2018):

Experiments:
[1] = biological target: Cholinesterase (Equus caballus) (UniProt P81908); test: Inhibition of horse serum BChE at 0.781 ug using butyrylthiocholine chloride as substrate preincubated for 15 mins followed by substrate addition measured every 5 mins for 15 mins by spectrophotometric method relative to control
Sequence of Cholinesterase (Equus caballus) (P81908 whole entry): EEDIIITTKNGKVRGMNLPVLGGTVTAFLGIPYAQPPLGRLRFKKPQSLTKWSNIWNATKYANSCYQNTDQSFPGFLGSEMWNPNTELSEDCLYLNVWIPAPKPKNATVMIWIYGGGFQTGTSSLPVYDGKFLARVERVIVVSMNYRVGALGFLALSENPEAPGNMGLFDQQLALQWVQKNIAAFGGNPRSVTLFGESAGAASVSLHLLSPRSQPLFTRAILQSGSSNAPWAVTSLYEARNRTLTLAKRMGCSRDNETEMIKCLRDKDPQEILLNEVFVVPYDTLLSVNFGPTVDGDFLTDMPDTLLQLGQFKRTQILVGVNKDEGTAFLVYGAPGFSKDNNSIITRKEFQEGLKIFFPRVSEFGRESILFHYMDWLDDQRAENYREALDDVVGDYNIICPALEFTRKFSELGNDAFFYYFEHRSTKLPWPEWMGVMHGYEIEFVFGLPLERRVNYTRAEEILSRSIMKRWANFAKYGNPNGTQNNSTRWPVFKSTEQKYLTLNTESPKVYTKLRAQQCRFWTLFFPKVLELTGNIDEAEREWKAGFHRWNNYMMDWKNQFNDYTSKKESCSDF
Summary of the method: (§1)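 Ellman colorimetric assay. Compound in methanol (10 µl) was mixed with 150 µl 100 mM sodium phosphate pH 8.0 and BChE (6.85 x10-3 U) and held 15 min at 25 °C. DTNB (0.5 mM) was added, then butyrylthiocholine chloride (0.2 mM) to start the reaction. A412 read every 5 min for 15 min, in triplicate. Percent inhibition = (E−S)/E×100 against a methanol blank.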

[2] = biological target: Cholinesterase (Equus caballus) (UniProt P81908); test: Inhibition of horse serum BChE at 12.5 ug using butyrylthiocholine chloride as substrate preincubated for 15 mins followed by substrate addition measured every 5 mins for 15 mins by spectrophotometric method relative to control
Summary of the method: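 Ellman colorimetric assay. DTNB (0.5 mM) was added, then butyrylthiocholine chloride (0.2 mM) to start the reaction. A412 read every 5 min for 15 min, in triplicate. Percent inhibition = (E−S)/E×100 against a methanol blank.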

[3] = Selectivity ratio of IC50 for horse serum BChE to IC50 for electric eel AChE
[4] = biological target: Cholinesterase (Equus caballus) (UniProt P81908); test: Inhibition of horse serum BChE at 3.125 ug using butyrylthiocholine chloride as substrate preincubated for 15 mins followed by substrate addition measured every 5 mins for 15 mins by spectrophotometric method relative to control; summary of the method: as §1
[5] = biological target: Cholinesterase (Equus caballus) (UniProt P81908); test: Inhibition of horse serum BChE at 25 ug using butyrylthiocholine chloride as substrate preincubated for 15 mins followed by substrate addition measured every 5 mins for 15 mins by spectrophotometric method relative to control; summary of the method: as §1
[6] = biological target: Cholinesterase (Equus caballus) (UniProt P81908); test: Inhibition of horse serum BChE at 0.391 ug using butyrylthiocholine chloride as substrate preincubated for 15 mins followed by substrate addition measured every 5 mins for 15 mins by spectrophotometric method relative to control; summary of the method: as §1
[7] = biological target: Cholinesterase (Equus caballus) (UniProt P81908); test: Inhibition of horse serum BChE at 1.563 ug using butyrylthiocholine chloride as substrate preincubated for 15 mins followed by substrate addition measured every 5 mins for 15 mins by spectrophotometric method relative to control; summary of the method: as §1
Acetylcholinesterase = Acetylcholinesterase (Electrophorus electricus, UniProt O42275); test: Inhibition of electric eel AChE using acetylthiocholine iodide as substrate preincubated for 15 mins followed by substrate addition measured every 5 mins for 15 mins by spectrophotometric method
Sequence of Acetylcholinesterase (O42275 whole entry): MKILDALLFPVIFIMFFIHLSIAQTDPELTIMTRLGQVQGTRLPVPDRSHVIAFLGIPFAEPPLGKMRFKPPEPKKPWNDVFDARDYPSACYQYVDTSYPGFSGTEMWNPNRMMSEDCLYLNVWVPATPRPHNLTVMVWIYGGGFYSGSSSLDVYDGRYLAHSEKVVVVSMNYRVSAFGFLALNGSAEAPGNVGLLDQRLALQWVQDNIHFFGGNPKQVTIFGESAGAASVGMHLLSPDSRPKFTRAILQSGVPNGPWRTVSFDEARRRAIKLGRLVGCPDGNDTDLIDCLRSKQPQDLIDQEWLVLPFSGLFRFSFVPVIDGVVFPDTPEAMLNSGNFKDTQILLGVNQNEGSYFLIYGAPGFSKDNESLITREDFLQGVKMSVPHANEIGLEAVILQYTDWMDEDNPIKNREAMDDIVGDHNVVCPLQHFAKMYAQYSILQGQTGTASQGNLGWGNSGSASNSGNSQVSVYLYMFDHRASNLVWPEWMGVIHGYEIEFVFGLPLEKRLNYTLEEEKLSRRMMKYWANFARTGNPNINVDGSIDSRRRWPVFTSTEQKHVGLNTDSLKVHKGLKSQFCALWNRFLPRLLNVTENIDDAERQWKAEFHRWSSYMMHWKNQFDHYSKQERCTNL

Cholinesterase = Cholinesterase (Equus caballus, UniProt P81908); test: Inhibition of horse serum BChE using butyrylthiocholine chloride as substrate preincubated for 15 mins followed by substrate addition measured every 5 mins for 15 mins by spectrophotometric method
Sequence of Cholinesterase (P81908 whole entry): as the sequence (P81908 whole entry) above
Summary of the method: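 BChE (6.85 x10-3 U) in 100 mM sodium phosphate pH 8.0 was preincubated 15 min at 25 °C with compound at several concentrations in methanol. DTNB (0.5 mM) and butyrylthiocholine chloride (0.2 mM) were then added. A412 read every 5 min for 15 min. IC50 derived from percent inhibition versus a methanol blank; mean ± SD of triplicates.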

[8] = biological target: Cholinesterase (Equus caballus) (UniProt P81908); test: Inhibition of horse serum BChE at 6.25 ug using butyrylthiocholine chloride as substrate preincubated for 15 mins followed by substrate addition measured every 5 mins for 15 mins by spectrophotometric method relative to control; summary of the method: as §1
[9] = biological target: Acetylcholinesterase (Electrophorus electricus) (UniProt O42275); test: Inhibition of electric eel AChE at 0.006 ug using acetylthiocholine iodide as substrate preincubated for 15 mins followed by substrate addition measured every 5 mins for 15 mins by spectrophotometric method relative to control
Sequence of Acetylcholinesterase (Electrophorus electricus) (O42275 24-633 limits assumed): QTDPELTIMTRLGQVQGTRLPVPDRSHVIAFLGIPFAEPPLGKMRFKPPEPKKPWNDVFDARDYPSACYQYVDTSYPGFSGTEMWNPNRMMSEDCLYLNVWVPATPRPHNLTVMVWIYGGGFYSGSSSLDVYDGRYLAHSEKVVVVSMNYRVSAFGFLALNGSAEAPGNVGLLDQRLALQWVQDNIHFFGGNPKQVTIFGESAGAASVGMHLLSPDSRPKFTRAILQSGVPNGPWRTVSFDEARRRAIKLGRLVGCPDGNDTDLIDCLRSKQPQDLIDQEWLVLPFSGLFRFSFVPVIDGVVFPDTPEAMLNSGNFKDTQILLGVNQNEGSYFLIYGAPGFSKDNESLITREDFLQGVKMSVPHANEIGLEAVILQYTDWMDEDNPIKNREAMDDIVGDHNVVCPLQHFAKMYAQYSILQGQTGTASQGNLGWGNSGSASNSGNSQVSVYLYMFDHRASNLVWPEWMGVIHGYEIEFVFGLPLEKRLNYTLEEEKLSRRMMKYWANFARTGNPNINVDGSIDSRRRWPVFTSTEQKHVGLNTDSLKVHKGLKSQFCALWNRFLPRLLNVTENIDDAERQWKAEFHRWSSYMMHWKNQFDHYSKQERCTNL
Summary of the method: as §1, with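 “AChE (5.32” for “BChE (6.85”, “acetylthiocholine iodide (0.71” for “butyrylthiocholine chloride (0.2”, “Thiolate formation” for “A412”, “read at 412 nm” for “read”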

[10] = biological target: Acetylcholinesterase (Electrophorus electricus) (UniProt O42275); test: Inhibition of electric eel AChE at 0.012 ug using acetylthiocholine iodide as substrate preincubated for 15 mins followed by substrate addition measured every 5 mins for 15 mins by spectrophotometric method relative to control
Summary of the method: as §1, with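 “AChE (5.32” for “BChE (6.85”, “acetylthiocholine iodide (0.71” for “butyrylthiocholine chloride (0.2”, “Thiolate formation” for “A412”, “read at 412 nm” for “read”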

| SMILES | inhibition [1] [%] | inhibition [2] [%] | Ratio IC50 [3] | inhibition [4] [%] | inhibition [5] [%] | inhibition [6] [%] | inhibition [7] [%] | IC50 (Acetylcholinesterase) [nM] | IC50 (Cholinesterase) [nM] | inhibition [8] [%] | inhibition [9] [%] | inhibition [10] [%] |
| --- | --- | --- | --- | --- | --- | --- | --- | --- | --- | --- | --- | --- |
| Cc1[nH]nc2c1C(c1cc([N+](=O)[O-])ccc1Cl)c1c(nc3c(c1N)CCCC3)O2 (stereo not given) | 10.2 | 54.2 | 2.4 | 21.6 | 71.9 | 5.53 | 13.9 | 1040 | 2500 | 35.6 |  |  |
| Cc1[nH]nc2c1C(c1ccccc1)c1c(nc3c(c1N)CCCC3)O2 (stereo not given) | 10.7 | 52.5 | 29.3 | 23.9 | 72.9 | 5.38 | 13.6 | 1230 | 36000 | 30.7 |  |  |
| COc1ccc2c3c1O[C@H]1C[C@@H](O)C=C[C@@]31CCN(C)C2 | 21 |  |  | 63.9 | 97 | 11.1 | 55.2 |  |  |  |  |  |
| Cc1[nH]nc2c1C(c1ccc([N+](=O)[O-])cc1)c1c(nc3c(c1N)CCCC3)O2 (stereo not given) | 37.9 | 92.6 | 0.47 | 75.1 | 93.2 | 24.9 | 66.8 | 5800 | 2730 | 90.3 |  |  |
| Cc1[nH]nc2c1C(c1c(Cl)cccc1[N+](=O)[O-])c1c(nc3c(c1N)CCCC3)O2 (stereo not given) | 52.1 | 94.3 | 1.04 | 85.3 | 98.7 | 37.6 | 66.2 | 1770 | 1840 | 86.5 |  |  |
| Cc1[nH]nc2c1C(c1ccc(-c3ccccc3)cc1)c1c(nc3c(c1N)CCCC3)O2 (stereo not given) |  | 14.1 | > 1390 |  | 20.6 |  |  | 44 | > 61200 | 11.8 | 34.4 | 43 |
| Cc1[nH]nc2c1C(c1ccc(Br)cc1)c1c(nc3c(c1N)CCCC3)O2 (stereo not given) | 17.4 | 60.5 | 6.47 | 43.1 | 69.9 | 13.1 | 37.9 | 1800 | 11600 | 58.5 |  |  |
| COc1ccc(C2c3c(n[nH]c3C)Oc3nc4c(c(N)c32)CCCC4)c(OC)c1 (stereo not given) | 17.8 | 62.8 | 120 | 43 | 80.8 |  | 37.1 | 260 | 31100 | 55.8 |  |  |
| CSc1ccc(C2c3c(n[nH]c3C)Oc3nc4c(c(N)c32)CCCC4)cc1 (stereo not given) | 10.1 | 44.5 | > 1140 | 31 | 46.7 | 0.11 | 23.7 | 58 | > 66000 | 36.6 | 30.4 | 36.9 |
| COc1ccc2ccccc2c1C1c2c(n[nH]c2C)Oc2nc3c(c(N)c21)CCCC3 (stereo not given) | 7.31 | 63 | 87.3 | 47.9 | 70 | 2.86 | 25.1 | 130 | 11300 | 51.9 | 12.6 | 16.1 |
| Cc1[nH]nc2c1C(c1ccc(Cl)cc1)c1c(nc3c(c1N)CCCC3)O2 (stereo not given) | 23 | 45.8 | > 41 | 27.9 | 46.9 | 20.8 | 23.4 | 1660 | > 68200 | 31.7 |  |  |
| Cc1ccc(C2c3c(n[nH]c3C)Oc3nc4c(c(N)c32)CCCC4)c(C)c1 (stereo not given) |  | 49.7 | 135 | 13.3 | 51.9 |  |  | 290 | 39000 | 44.8 |  |  |
| Cc1[nH]nc2c1C(c1cccnc1)c1c(nc3c(c1N)CCCC3)O2 (stereo not given) | 41.6 | 74.2 | 12.9 | 57.1 | 84.8 | 18.2 | 53.9 | 330 | 4260 | 72 | 6.61 | 13.1 |
